A3A deaminase = APOBEC3A ssDNA deaminase inhibitors, primary screen, selectivity assay for APOBEC3G inhibitor project, biochemical, FAM/TAMRA oligo cleavage fluorescence. DNA dC->dU-editing enzyme APOBEC-3A (Homo sapiens), P31941. recombinant A3A, FAM/TAMRA ssDNA deamination fluorescence. inhibition, % at 20 µM. actives 0.41% (n = 330,000);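 active = at least 40% inhibition at 20 µM here, with at most 30% in a related deaminase screen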
PfGluPho inh = PfG6PD enzyme inhibitors, primary screen, biochemical, fluorescence intensity, uHTS | PfGluPho enzyme, NADPH resazurin-diaphorase fluorescence | actives 0.78% (n = 350,000) | glucose-6-phosphate dehydrogenase-6-phosphogluconolactonase (Plasmodium falciparum 3D7) | AID 504690, 2011 | inhibition, % at 20 µM;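 active = inhibition reaching at least a set limit at 20 µM in the primary screen, cut at about 59% in these data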
A3G deaminase = APOBEC3G DNA deaminase inhibitors, primary screen, biochemical, fluorescence, single-stranded DNA substrate, uHTS; DNA dC->dU-editing enzyme APOBEC-3G (Homo sapiens), Q9HC16; recombinant A3G, ssDNA deamination FAM/TAMRA fluorescence; actives 0.28% (n = 330,000); inhibition, % at 20 µM;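 active = inhibition of at least 40% at 20 µM, with no more than 30% in the related APOBEC3A deaminase screen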
Target sequence (Q9HC16 whole entry, looked up): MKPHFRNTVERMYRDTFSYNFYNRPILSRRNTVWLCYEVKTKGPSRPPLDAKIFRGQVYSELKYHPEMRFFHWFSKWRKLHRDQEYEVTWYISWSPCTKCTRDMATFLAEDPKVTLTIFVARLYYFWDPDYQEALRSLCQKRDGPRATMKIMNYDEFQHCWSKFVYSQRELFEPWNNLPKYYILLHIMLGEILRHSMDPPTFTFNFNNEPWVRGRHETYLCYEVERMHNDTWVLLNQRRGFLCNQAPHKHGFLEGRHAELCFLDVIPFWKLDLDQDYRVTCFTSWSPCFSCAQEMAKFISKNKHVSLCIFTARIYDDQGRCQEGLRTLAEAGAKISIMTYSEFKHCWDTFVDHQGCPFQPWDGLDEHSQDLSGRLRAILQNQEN
HKDC1 inhibitor = HKDC1 hexokinase inhibitors, primary screen, biochemical, fluorescence, uHTS. Q2TB90. recombinant HKDC1, G6PDH/diaphorase resazurin coupled fluorescence. inhibition, % at 20 µM. actives 0.16% (n = 340,000);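 active = inhibition above about 35% when tested at 20 µM, limit read from the data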
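Assay system: in-house recombinant HK5 (HKDC1) enzyme. Input: HKDC1 at 5 µg/mL. Medium: Tris pH 8.0 buffer with MgCl2, Tween-20, BSA, BME. Dosing: single 20 µM dose. Schedule: 90 min reaction incubation at room temperature, dark. Signal: resazurin-to-resorufin fluorescence via G6PDH and diaphorase coupling, 525/613 nm. Controls: DMSO-enzyme wells negative, buffer-substituted wells positive.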
M18AAP inhibitor = PfM18AAP inhibitors, malaria aminopeptidase, primary screen, biochemical, QFRET, recombinant enzyme; AID 1822, 2009; H-Glu-NHMec fluorogenic cleavage; inhibition, % at 7.35 µM; actives 1.2% (n = 290,000);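 active = inhibition above the campaign mean inhibition over all tested compounds plus 3 SD, cut at about 28% in these data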
UBC9 SUMO inh = inhibitors of in vitro SUMOylation cascade, primary screen, biochemical, HTRF, uHTS; AID 2006, 2009; HTRF SUMOylation assay, SAE1/SAE2 + UBC9; inhibition, % at 35 µM; actives 0.36% (n = 290,000); in the data active = inhibition above about 50%, passing the limit was not always enough
Target sequence (P63279 whole entry, looked up): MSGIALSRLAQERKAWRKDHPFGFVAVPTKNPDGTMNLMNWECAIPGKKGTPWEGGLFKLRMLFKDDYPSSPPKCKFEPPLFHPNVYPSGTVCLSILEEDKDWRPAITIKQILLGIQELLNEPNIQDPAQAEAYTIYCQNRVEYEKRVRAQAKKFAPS
PfGluPho conf = PfG6PD inhibitors, hit retest, confirmation, biochemical, fluorescence intensity, single concentration; shares compounds with PfGluPho inh; recombinant PfGluPho, NADPH-diaphorase-resazurin fluorescence; inhibition, % at 20 µM; actives 34% (n = 2,400);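 active = inhibition of at least 50% at 20 µM in any single replicate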
Diaph ctr 10uM = diaphorase inhibitors and chemical oxidizers, confirmation, counter-screen for P. falciparum G6PD inhibitor project, biochemical, fluorescence intensity, 10 µM NADPH. shares compounds with PfGluPho inh. diaphorase-coupled resazurin reduction, NADPH 10 uM. inhibition, % at 20 µM. actives 39% (n = 820);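 active = average inhibition reaching 50% or more with the compound at 20 µM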;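 note: resorufin red fluorescence formed as diaphorase reduces resazurin using NADPH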
Diaphorase 30uM = diaphorase inhibitors and chemical oxidizers, confirmation, counter-screen for P. falciparum G6PD inhibitor project, biochemical, fluorescence intensity, 30 µM NADPH; shares compounds with PfGluPho inh; actives 29% (n = 820); inhibition, % at 20 µM; Diaphorase/resazurin coupled assay, resorufin fluorescence;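 active = inhibition averaging 50% or more, tested at 20 µM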
A number is an active result. The list is not random: actives were taken first. Their share in the collection is about 2.4%.

`Oc1ccc(C2C[C@H]3CC[C@@H]2C3)cc1O` (stereo partly specified) gave A3A deaminase inactive, PfGluPho inh 79.4, A3G deaminase inactive, HKDC1 inhibitor inactive, M18AAP inhibitor 82.7, UBC9 SUMO inh inactive, PfGluPho conf 77.2, Diaph ctr 10uM inactive and Diaphorase 30uM inactive.
`CCNc1nc(NC(C)C)nc(NS(=O)(=O)c2ccc(Cl)cc2)n1` gave A3A deaminase inactive, PfGluPho inh 83, A3G deaminase inactive, HKDC1 inhibitor inactive, M18AAP inhibitor inactive, UBC9 SUMO inh inactive, PfGluPho conf 55, Diaph ctr 10uM 63 and Diaphorase 30uM inactive.
`C=CCn1c(SCC(=O)Nc2ccc(OC)cc2)nnc1-c1cnccn1` gave A3A deaminase inactive, PfGluPho inh 64, A3G deaminase inactive, HKDC1 inhibitor inactive, M18AAP inhibitor inactive, UBC9 SUMO inh inactive and PfGluPho conf inactive.
O=C(O)c1ccc2cccc(O)c2n1 was read as A3A deaminase inactive, PfGluPho inh 66, A3G deaminase inactive, HKDC1 inhibitor inactive, M18AAP inhibitor inactive, UBC9 SUMO inh inactive and PfGluPho conf inactive.
For CC1CCCC(C)N1S(=O)(=O)c1ccc(Cl)cc1 (stereo unspecified) the results were A3A deaminase inactive, PfGluPho inh inactive, A3G deaminase inactive, HKDC1 inhibitor inactive, M18AAP inhibitor inactive and UBC9 SUMO inh inactive.
For COc1cc(C(=O)Nc2cc(C)c(OCC(=O)N3CCOCC3)c(C)c2)cc(OC)c1OC the results were A3A deaminase inactive, PfGluPho inh inactive, A3G deaminase inactive, HKDC1 inhibitor inactive, M18AAP inhibitor inactive and UBC9 SUMO inh inactive.
For COc1ccc(C2Nc3cccc4cccc(c34)N2)cc1 the results were A3A deaminase inactive, PfGluPho inh 69.4, A3G deaminase inactive, HKDC1 inhibitor inactive, M18AAP inhibitor inactive, UBC9 SUMO inh inactive and PfGluPho conf inactive.
`Fc1ccccc1CSc1ncn[nH]1` gave A3A deaminase inactive, PfGluPho inh inactive, A3G deaminase inactive, HKDC1 inhibitor inactive, M18AAP inhibitor inactive and UBC9 SUMO inh inactive.
Screening N=C1/C(=C\c2ccc(Br)o2)C(=O)N=C2SC(CC(=O)N3CCOCC3)=NN12 returned A3A deaminase inactive, PfGluPho inh inactive, A3G deaminase inactive, HKDC1 inhibitor inactive, M18AAP inhibitor inactive and UBC9 SUMO inh inactive.
`C=CCOc1ccc(CNc2ccc3[nH]c(=O)[nH]c3c2)cc1OC` gave PfGluPho inh 84.9, HKDC1 inhibitor inactive, M18AAP inhibitor inactive, UBC9 SUMO inh inactive, PfGluPho conf 66.2, Diaph ctr 10uM inactive and Diaphorase 30uM inactive.
COc1ccc(OC)c(NC(=O)c2oc3ccccc3c2NC(=O)C2CC2)c1 was read as A3A deaminase inactive, PfGluPho inh inactive, A3G deaminase inactive, HKDC1 inhibitor inactive, M18AAP inhibitor inactive and UBC9 SUMO inh inactive.
For O=[N+]([O-])c1ccc(Nc2ccccc2O)c([N+](=O)[O-])c1 the results were PfGluPho inh 66.4 and PfGluPho conf inactive.
Screening ONC(=Nc1ccccc1Cl)c1ccccc1Cl returned A3A deaminase inactive, PfGluPho inh 68.2, A3G deaminase inactive, HKDC1 inhibitor inactive, M18AAP inhibitor inactive, UBC9 SUMO inh inactive and PfGluPho conf inactive.
For CCOc1ccc(-n2c(N)c(C(=O)NCc3ccco3)sc2=S)cc1 the results were A3A deaminase inactive, PfGluPho inh 85, A3G deaminase inactive, HKDC1 inhibitor inactive, M18AAP inhibitor inactive, UBC9 SUMO inh inactive and PfGluPho conf inactive.
`O=C1CCc2cc(S(=O)(=O)Nc3ccccc3Cl)ccc2N1` gave A3A deaminase inactive, PfGluPho inh inactive, A3G deaminase inactive and HKDC1 inhibitor inactive.
O=C(CSc1nnc(-c2ccncc2)o1)Nc1cc(Cl)ccc1C(=O)O was read as A3A deaminase inactive, PfGluPho inh 60, A3G deaminase inactive, HKDC1 inhibitor inactive and PfGluPho conf inactive.
CCOc1cccc(CNc2ccc(O)cc2)c1OCc1ccc(Cl)cc1 was read as A3A deaminase inactive, PfGluPho inh 69.7, A3G deaminase inactive, HKDC1 inhibitor inactive, M18AAP inhibitor inactive, UBC9 SUMO inh inactive and PfGluPho conf inactive.
CCOc1ccccc1/C=N/NC(=O)c1ccc(Cn2cc([N+](=O)[O-])cn2)o1 was read as A3A deaminase inactive, PfGluPho inh 61, A3G deaminase inactive, HKDC1 inhibitor inactive, M18AAP inhibitor inactive, UBC9 SUMO inh inactive and PfGluPho conf inactive.
COC(=O)c1sc(NC(=O)/C=C/c2ccccc2Cl)nc1C was read as A3A deaminase inactive, PfGluPho inh inactive, A3G deaminase inactive, HKDC1 inhibitor inactive, M18AAP inhibitor inactive and UBC9 SUMO inh inactive.
C=CCSc1nnc(NC(=O)c2ccc3c(c2)OCCO3)s1 was read as PfGluPho inh 99 and PfGluPho conf inactive.
Fc1cccc(Nc2ncnc3c2cnn3-c2ccccc2)c1 was read as A3A deaminase inactive, PfGluPho inh 69.5, A3G deaminase inactive, HKDC1 inhibitor inactive, UBC9 SUMO inh inactive and PfGluPho conf inactive.
Screening COc1cc(OC)c(C2CC(=O)N3CN(C)CSC3=C2C#N)cc1OC (stereo unspecified) returned A3A deaminase inactive, PfGluPho inh 61.0, A3G deaminase inactive, HKDC1 inhibitor inactive, M18AAP inhibitor inactive, UBC9 SUMO inh inactive and PfGluPho conf inactive.
Screening COc1cc(OC)c(C2Nc3cccc4cccc(c34)N2)c(OC)c1 returned A3A deaminase inactive, PfGluPho inh inactive, A3G deaminase inactive, HKDC1 inhibitor inactive, M18AAP inhibitor inactive and UBC9 SUMO inh inactive.
Screening COc1ccc(-n2sc3ccccc3c2=O)cc1 returned PfGluPho inh 125, PfGluPho conf 109, Diaph ctr 10uM inactive and Diaphorase 30uM inactive.

Screening results deposited in PubChem BioAssay by several laboratories.
